Source: PubChem BioAssay
Lmaj promast – reduces viability of Leishmania major promastigotes; resazurin fluorescence viability; inhibition, % at 10 µM; 200,000 compounds, 9% hits;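 also: promastigotes grown with compound for 44 hours at 28 °C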
Arbovirus anti – blocks arbovirus infection; arbovirus infection cell-based antiviral screen; inhibition, % at 10 µM; 200,000 compounds, 0.37% hits; AID 1251; in the data active = inhibition above about 30%
PKD1 kinase inh – inhibitors of human PKD1 kinase; Q15139; PKD1 kinase fluorescence polarization assay; inhibition, % (test concentration not listed); 200,000 compounds, 0.056% hits; AID 797
Wee1 stabilizer – inhibitors of human Wee1 degradation. HeLa Luc-Wee1K328M stability, luciferase luminescence; 100% = proteasome inhibitor MG132 effect. reporter increase, % at 5 µM. 220,000 compounds, 1.2% hits;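 active = activation above the mean of all tested compounds plus 3 SD, set per screening run, cut at about 8.8% in these data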;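 also: cells exposed to compound for 20 h before luminescence read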
Target sequence (P30291 whole entry K328M): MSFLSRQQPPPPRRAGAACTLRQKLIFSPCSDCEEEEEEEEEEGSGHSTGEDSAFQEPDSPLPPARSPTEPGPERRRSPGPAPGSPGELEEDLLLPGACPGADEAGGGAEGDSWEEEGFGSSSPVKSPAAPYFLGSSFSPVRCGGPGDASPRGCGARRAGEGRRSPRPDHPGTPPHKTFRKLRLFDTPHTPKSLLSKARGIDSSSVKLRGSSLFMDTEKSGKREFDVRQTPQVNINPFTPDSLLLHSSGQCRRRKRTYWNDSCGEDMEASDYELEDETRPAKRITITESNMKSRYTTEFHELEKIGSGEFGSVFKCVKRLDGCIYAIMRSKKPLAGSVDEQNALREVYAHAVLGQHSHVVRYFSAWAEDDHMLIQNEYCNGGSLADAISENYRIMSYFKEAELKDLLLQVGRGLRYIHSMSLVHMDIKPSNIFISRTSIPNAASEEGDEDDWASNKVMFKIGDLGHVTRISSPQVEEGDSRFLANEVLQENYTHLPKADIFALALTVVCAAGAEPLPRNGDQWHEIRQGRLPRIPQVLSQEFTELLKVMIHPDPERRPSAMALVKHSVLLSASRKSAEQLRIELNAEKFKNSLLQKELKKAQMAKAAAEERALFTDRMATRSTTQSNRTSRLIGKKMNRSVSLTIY
Rad51 HR inh – blocks human Rad51 in homologous recombination | Q06609 | hRad51 DNA strand exchange, fluorescence dequenching | inhibition, % at 10 µM | 200,000 compounds, 0.085% hits | AID 1385;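 active = inhibition above 40% at the single screening dose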
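Test system – preformed human Rad51 ssDNA filaments · Reagent – Donor/quencher-labelled 47-bp dsDNA substrate · Incubation – 37 °C 15-min filament assembly, 30-min compound preincubation, 15-min exchange · Signal – FRET fluorescence dequenching, excitation 485 nm, emission 520 nm · Read-out – percent inhibition from fluorescence, normalised to plate control and blank means · Benchmarks – plate control and blank wells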
CHOP inhibitor – CHOP inhibition in unfolded protein response; 220,000 compounds, 3.8% hits; inhibition, % at 10 µM; CHO-K1 CHOP-promoter luciferase, tunicamycin-induced, 15-18 h;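 active = compounds that reduced the stress-induced luciferase reporter signal by more than about 70% of percent inhibition, limit read from the data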
Of the large screens only hits and unclear results are named; the others gave an inactive call. Compounds with a hit are over-represented: about 12% of the library has one in this group of screens. Rule as the data show it, unless noted: active = inhibition above about 50%; inactive = the rest.

COc1cc(NC(c2ccccc2)c2ccccc2)cc(OC)c1OC	Lmaj promast 96.3
Cc1ccc2oc3c(c(=O)c2c1)C(c1cccc(Br)c1)N(Cc1ccco1)C3=O (stereo unspecified)	CHOP inhibitor 80.9
COc1ccc(/C=N/NC(=O)c2[nH]nc3c2CCc2ccccc2-3)cc1OC	none
Cc1noc(C)c1C(=O)NCc1ccccc1F	none
CCOC(=O)Cc1c[nH]c2ccccc12	none
COc1ccc(S(=O)(=O)N2CC(O)CC2C(=O)OCc2nc3sc(C)c(C)c3c(=O)[nH]2)cc1 (stereo unspecified)	none (no result: Rad51 HR inh)
CCCCN(C)C(=O)C1CCN(Cc2ccc(OCc3ccccc3)cc2)CC1	Lmaj promast 61
CC(=O)N(Cc1ccc(F)cc1)C1=C(NCCc2ccccc2)C(=O)c2ccccc2C1=O	Lmaj promast 100 (no result: CHOP inhibitor)
CCCC(=O)Nc1cccc(NC(=O)c2ccc([N+](=O)[O-])cc2Cl)c1	Arbovirus anti 45
CCc1nc(C)cn1S(=O)(=O)c1cc(C)c(OC)c(C)c1C	Lmaj promast 93
CC(=O)Nc1cc(C(=O)N2CCc3ccccc3C2)ccc1Sc1ccc(F)cc1	none
COc1cc(CN2CCC(CO)(Cc3cccc(C(F)(F)F)c3)CC2)ccc1F	none (no result: Lmaj promast, Arbovirus anti, PKD1 kinase inh, Rad51 HR inh)
CC(=O)Nc1ccc(OS(=O)(=O)c2ccc(C)cc2C)cc1	none
OC(CNCc1cccc(Br)c1)c1ccccc1 (stereo unspecified)	none
O=C(N/N=C/c1sc(N2CCOCC2)nc1-c1ccccc1)c1ccccc1F	none (no result: Lmaj promast, Arbovirus anti, PKD1 kinase inh)
O=C(Nc1ccc(N2C(=O)C3C4C=CC(C4)C3C2=O)cc1Cl)c1cccs1 (stereo unspecified)	none
Cc1ccc(Sc2ncccc2C(=O)O)cc1C	Lmaj promast 59
N#Cc1ccc(C(=O)N/N=C/c2cn(CC(=O)O)c3ccccc23)c(F)c1	Lmaj promast 58
COc1ccccc1NC(=O)NCC(=O)Nc1ccc(F)c(F)c1	none
COCCCNCCOCCOc1ccc(C)cc1[N+](=O)[O-]	Lmaj promast 94
CCOc1c(CNCCN2CCOCC2)cccc1OC	none
CCOc1ccc2nc(NC(=O)Nc3cccs3)sc2c1	Arbovirus anti 36
Cc1[nH]c(=O)[nH]c(=O)c1S(=O)(=O)N1CCCC(C(=O)NCCC2=CCCCC2)C1 (stereo unspecified)	none
Cc1cc(C)cc(-n2c(C)cc(/C=N\NC(=O)COc3cccc4cccnc34)c2C)c1	none (no result: Rad51 HR inh)
COC(=O)CNC(=O)c1cc(-c2ccncc2)nc2c(C)c(Cl)ccc12	none
COC(=O)c1ccc2nc(-c3cccc(N)c3)cn2c1	CHOP inhibitor 80 (no result: Rad51 HR inh)
CNC(=S)NCc1ccc2[nH]c(C)cc2c1	none
C=CCN1C(=O)/C(=C\c2ccc(Oc3nc(N4CCOCC4)nc(N4CCOCC4)n3)c(OC)c2)SC1=S	Lmaj promast 53.8
COc1cc(/C=C/C(=O)Nc2ccc(C(C)=O)cc2)cc(OC)c1OC	Lmaj promast 69
COc1ccc(OC)c(Cc2nnc(CCC(=O)NCc3ccsc3)o2)c1	none
N#CCCN(CCN1CCCC1)S(=O)(=O)c1ccc(-c2ccc([N+](=O)[O-])cc2)cc1	Lmaj promast 93
C=CCn1cc(/C=N/Nc2nc3ccccc3[nH]2)c2ccccc21	Lmaj promast 101 (no result: Rad51 HR inh)
CCOC(=O)N1CCN(C(=O)c2ccc(C)c(S(=O)(=O)Nc3ccccc3)c2)CC1	none
CCOC(=O)C1=C(O)/C(=C\c2ccc(CNS(=O)(=O)c3ccc(Br)cc3)o2)N=C1C	Lmaj promast 66
CCOCCCNC(=O)C(NC(=O)Cc1c[nH]c2ccccc12)c1ccccc1 (stereo unspecified)	none
CCC(C(=O)Nc1cccc(C(=O)O)c1C)c1ccccc1 (stereo unspecified)	none
COc1ccc(NC(=O)c2ccc(C)cc2)c(OC)c1	none
O=C(NC1CCCC1)C(c1ccsc1)N(Cc1ccccc1)C(=O)Cc1cccs1 (stereo unspecified)	none (no result: Rad51 HR inh)
CCN1/C(=C/C(=O)c2ccco2)Sc2ccccc21	none
C[C@@H]1CCC[C@H](C)N1Cc1nc(Cc2ccccc2Cl)no1	none
CC(=O)OCC1OC(Nc2cccc(C)c2)C(OC(C)=O)C(OC(C)=O)C1OC(C)=O (stereo unspecified)	none (no result: Rad51 HR inh)
O=C(Nc1ccccc1F)C(=Cc1sc(N2CCOCC2)nc1-c1ccccc1)C(=O)Nc1ccccc1F	Lmaj promast 53.0
CC1CCCN(CCCOc2ccccc2-c2ccccc2)C1 (stereo unspecified)	Lmaj promast 94.3
COC(=O)c1ccc(CSc2nnc(NC(=O)C3CC(=O)N(c4ccc5c(c4)OCCO5)C3)s2)cc1 (stereo unspecified)	none
CCOc1cc(CNCc2cccnc2)ccc1OCC(=O)NC(C)(C)C	Lmaj promast 83.1
Cc1ncc(CN2CCCC(CCC(=O)NCc3ccccc3F)C2)s1 (stereo unspecified)	Lmaj promast 77
CCCCN1C(=O)C(=Nc2cccc3cnccc23)c2ccccc21	Lmaj promast 77.1
O=[N+]([O-])c1ccc(Oc2cccc(F)c2)c2ccncc12	none
Cn1nc(-c2ccc(N3CCN(CCO)CC3)c([N+](=O)[O-])c2)c2ccccc2c1=O	Lmaj promast 99
Clc1ccc(Cn2nnc(-c3ccc(CN4CCOCC4)cc3)n2)cc1	Lmaj promast 96
Oc1ccc(Br)cc1/C=N/n1cnc2ccccc21	CHOP inhibitor 74
CN(C)c1ccc(/C=C(/C(=O)c2ccc(Cl)cc2Cl)n2cncn2)cc1	Lmaj promast 51 (no result: Rad51 HR inh)
C=CCn1c(=S)sc2c(=O)[nH]cnc21	none (no result: Lmaj promast, Arbovirus anti, PKD1 kinase inh)
COc1cc(-c2n[nH]c(=S)n2/N=C/c2cccn2C)cc(OC)c1OC	none (no result: Lmaj promast, Arbovirus anti, PKD1 kinase inh)
O=C(c1ccc(C23CC4CC(CC(C4)C2)C3)o1)N1CCOCC1	CHOP inhibitor 77 (no result: Rad51 HR inh)
O=c1[nH]c2cc3c(cc2cc1CN(Cc1ccccc1)Cc1nnnn1Cc1ccco1)OCCO3	none
Cc1ccc(NC(=O)Nc2cc(S(C)(=O)=O)ccc2Cl)cc1	none (no result: Lmaj promast, Arbovirus anti, PKD1 kinase inh)
OC(COc1ccc2ccccc2c1Cl)CN1CCOCC1 (stereo unspecified)	Lmaj promast 92
O=C(Nc1ccccc1C(F)(F)F)c1c(F)cccc1Cl	none
COCC1CCCN(Cc2cn(-c3ccccc3)nc2-c2ccc3c(c2)OCO3)C1 (stereo unspecified)	none
COc1ccc([N+](=O)[O-])cc1N(CC(=O)NCC1CCCO1)S(C)(=O)=O (stereo unspecified)	Lmaj promast 58
O=S(=O)(c1ccc(Cl)cc1)N1CCN(Cc2c[nH]c3ccccc23)CC1	Lmaj promast 52, CHOP inhibitor 71
CC(=O)c1ccc(N2CCN(c3ccc(S(=O)(=O)NCCCN(C)C)cc3[N+](=O)[O-])CC2)cc1	Lmaj promast 100
CCOC(=O)c1nc(C)nc(Sc2n[nH]c(-c3cc(C(F)(F)F)cc(C(F)(F)F)c3)n2)c1C	CHOP inhibitor 72 (no result: Lmaj promast, Arbovirus anti, PKD1 kinase inh)
CCOC(=O)c1ccc(N2C(=O)C3C(/C=C/c4ccccc4)OC4(C(=O)c5ccccc5C4=O)C3C2=O)cc1 (stereo unspecified)	Arbovirus anti 73
CC(C)CCN(C(=S)NC(=O)C1CCCCC1)c1c(N)n(Cc2ccccc2)c(=O)[nH]c1=O	Arbovirus anti 32
CCOC(=O)C1(CCOc2ccccc2)CCN(Cc2ccc(C)o2)CC1	Lmaj promast 74
CC(C)CCn1c(Oc2ccc(Cl)cc2)nc2c1c(=O)n(C)c(=O)n2C	CHOP inhibitor 76
CC(C)NC(=O)c1ccc2c(=O)n(C3CCCC3)c(=S)[nH]c2c1	none
COC(=O)c1ccc2nc(-c3ccc(S(C)(=O)=O)cc3)cn2c1	none
NS(=O)(=O)c1ccc(NNC(=O)c2ccccc2)cc1	none (no result: Lmaj promast, Arbovirus anti, PKD1 kinase inh)
C=CCn1c(=NC(=O)C2CC2)sc2cc(NC(C)=O)ccc21	none
Cc1csc(SCC(=O)Nc2ccccc2[N+](=O)[O-])n1	none
